Legend:
Salmonella typhimurium [1] = experiment: Antimutagenic activity in Salmonella Typhimurium TA102 assessed as protection against hydrogen peroxide-induced mutation at 1 ug/plate after 2 days by modified Ames test; format: functional, Salmonella enterica subsp. enterica serovar Typhimurium
Procedure, shortened: (§1)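 S. typhimurium TA102 grown 15 h at 37 °C in Oxoid Nutrient Broth No. 2 with shaking to about (1-2) × 10^8 cells/mL. Culture in histidine/biotin-supplemented top agar with 100 μg hydrogen peroxide and test compound. Plated on Vogel-Bonner E medium, 37 °C for 2 days. His+ revertants scored on 3 plates, averaged, and % protection taken relative to mutagen-induced revertants minus spontaneous revertants.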

Salmonella typhimurium [2] = experiment: Antimutagenic activity in Salmonella Typhimurium TA100 assessed as protection against benzo[a]pyrene-induced mutation at 4 ug/plate after 2 days by modified Ames test; format: functional, Salmonella enterica subsp. enterica serovar Typhimurium
Procedure, shortened: as §1, with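 “TA100” for “TA102”, “5” for “100”, “benzo(a)pyrene plus 50 μL S9” for “hydrogen peroxide”, “mutagen” for “mutagen-induced revertants”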

Salmonella typhimurium [3] = experiment: Antimutagenic activity in Salmonella Typhimurium TA102 assessed as protection against hydrogen peroxide-induced mutation at 4 ug/plate after 2 days by modified Ames test; format: functional, Salmonella enterica subsp. enterica serovar Typhimurium; details: at 4 µg/plate
Salmonella typhimurium [4] = experiment: Antimutagenic activity in Salmonella Typhimurium TA102 assessed as protection against hydrogen peroxide-induced mutation at 2 ug/plate after 2 days by modified Ames test; format: functional, Salmonella enterica subsp. enterica serovar Typhimurium; procedure, shortened: as §1
Salmonella typhimurium [5] = experiment: Antimutagenic activity in Salmonella Typhimurium TA100 assessed as protection against benzo[a]pyrene-induced mutation at 8 ug/plate after 2 days by modified Ames test; format: functional, Salmonella enterica subsp. enterica serovar Typhimurium; details: at 8 µg/plate
Salmonella typhimurium [6] = experiment: Antimutagenic activity in Salmonella Typhimurium TA100 assessed as protection against benzo[a]pyrene-induced mutation at 2 ug/plate after 2 days by modified Ames test; format: functional, Salmonella enterica subsp. enterica serovar Typhimurium
Procedure, shortened: as §1, with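 “TA100” for “TA102”, “5” for “100”, “benzo(a)pyrene plus 50 μL S9” for “hydrogen peroxide”, “mutagen” for “mutagen-induced revertants”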

Salmonella typhimurium [7] = experiment: Antimutagenic activity in Salmonella Typhimurium TA100 assessed as protection against benzo[a]pyrene-induced mutation at 32 ug/plate after 2 days by modified Ames test; format: functional, Salmonella enterica subsp. enterica serovar Typhimurium; details: at 32 µg/plate
Salmonella typhimurium [8] = experiment: Antimutagenic activity in Salmonella Typhimurium TA100 assessed as protection against benzo[a]pyrene-induced mutation at 16 ug/plate after 2 days by modified Ames test; format: functional, Salmonella enterica subsp. enterica serovar Typhimurium; details: at 16 µg/plate
Salmonella typhimurium [9] = experiment: Antimutagenic activity in Salmonella Typhimurium TA102 assessed as protection against hydrogen peroxide-induced mutation at 8 ug/plate after 2 days by modified Ames test; format: functional, Salmonella enterica subsp. enterica serovar Typhimurium; details: at 8 µg/plate
[10] = Cytotoxicity against Salmonella Typhimurium TA100 assessed as maximum non-toxic concentrations after 15 hrs by ELISA; details: salmonella enterica subsp. enterica serovar typhimurium, Salmonella Typhimurium TA100 bacteria

Structure (SMILES)	Activity (Salmonella typhimurium [1])	Activity (Salmonella typhimurium [2])	Activity (Salmonella typhimurium [3])	Activity (Salmonella typhimurium [4])	Activity (Salmonella typhimurium [5])	Activity (Salmonella typhimurium [6])	Activity (Salmonella typhimurium [7])	Activity (Salmonella typhimurium [8])	Activity (Salmonella typhimurium [9])	MNTC at 15 h [10]
CC(C)=CCOc1ccc2ccc(=O)oc2c1 [7-PRENYLOXYCOUMARIN]	9%	29%	17%	14%	36%	19%	–	–	–	–
COc1ccc2ccc(=O)oc2c1 [HERNIARIN]	0%	28%	11%	10%	36%	21%	–	–	–	–
CC1=CC[C@@H](O)C(C)(C)[C@H]1CC/C(C)=C/COc1ccc2ccc(=O)oc2c1	–	–	–	–	–	–	45%	–	–	–
C#CC(C)(C)Oc1ccc2ccc(=O)oc2c1	0%	15%	11%	0%	25%	10%	–	–	–	–
O=c1ccc2ccc(O)cc2o1 [UMBELLIFERONE]	–	10%	13%	7%	22%	–	–	39%	28%	–
O=c1ccc2ccc(OCC3CCCCC3)cc2o1 [UMBELLIFERONECYCLOHEXYLMETHYL ETHER]	–	33%	5%	0%	44%	–	–	54%	39%	16 µg/mL
CC1(C)C=Cc2c(ccc3ccc(=O)oc23)O1 [SESALIN]	–	1%	8%	0%	8%	–	–	20%	22%	–

Reference: ChEMBL document CHEMBL1144121, “Umbelliferone analogues and their potential to inhibit Benzo(a)pyrene- and hydrogen peroxide-induced mutations” (J Nat Prod, 1999)
